Test results published in article PMC3949138 (Journal of veterinary pharmacology and therapeutics, 2013).
Several values for one entry are separate records, joined by “and”; a condition that tells them apart may be missing. Equal values may be shown once. Read-outs that look alike come from different tables or passages of the source.

Key:
dogs = conditions: dog, in vivo; cited from earlier work
[1] = Serum pharmacokinetics of SAHA in cats after IV and PO administration; type: in vivo
Method in brief: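 Six adult SPF cats (3 female, 3 male, 10–18 months) in a randomized crossover with 1-week washout: 2 mg/kg IV (20 mg/mL in DMSO) or 250 mg/m2 PO in gelatin capsules. Serum without anticoagulant at set times up to 1440 min, stored at −70 °C. d5-SAHA internal standard at 1000 ng/mL final; acetonitrile extraction; C18 UPLC, positive-ion ESI MS/MS; LOQ 2.26 ng/mL; non-compartmental parameters.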

[2] = system: acetylated histone (H3K9,14); type: in vivo, cats
[3] = ref Sandhu et al., 2007, cited from earlier work
cats = assay: Tolerability monitoring in cats; type: in vivo
Method in brief: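 Six cats dosed in the crossover (2 mg/kg IV in DMSO; 250 mg/m2 PO capsules) had physical examinations. CBC (14 parameters) and serum biochemistry (16 values) were taken 1 week before, 24 h after and 1 week after each dose. Daily food intake was recorded for 1 week before and after each dosage; days compared by […].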

[4] = ref Kelly et al., 2005, cited from earlier work
[5] = cats n=6, 250 mg/m2 PO, mean ± SD
[6] = after IV administration of the SAHA/DMSO mixture

Q: With `O=C(CCCCCCC(=O)Nc1ccccc1)NO` [SAHA, Suberoylanilidehydroxamic acid] as the compound, how does the “no observed adverse effects level (NOAEL)” value (dogs) read?
A: The value was 60 mg/kg.

Q: What about the Cmax ([1]; both, cat, serum, po, 250 mg/m2) of the same compound?
A: The Cmax was ~160 nM.

Q: What about the AUC ([1]; both, serum, iv, 2 mg/kg) of the same compound?
A: The AUC was 150 ± 40 ng·h/mL.

Q: And the AUC(0-inf) ([1]; both, serum, iv, 2 mg/kg)?
A: The AUC(0-inf) was 150 ± 50 ng·h/mL.

Q: And the clearance ([1]; both, serum, iv, 2 mg/kg)?
A: Its clearance is 233 mL/min/kg.

Q: What about the half-life ([1]; both, serum, iv, 2 mg/kg) of the same compound?
A: The half-life was 9 min.

Q: What about the half-life ([1]; both, serum, po, 2 mg/kg) of the same compound?
A: The half-life was 120 ± 60 min.

Q: And the AUC ([1]; both, serum, po, 250 mg/m2)?
A: Its AUC is 0.266 µM·h and 70 ng·h/mL.

Q: And the AUC(0-inf) ([1]; both, serum, po, 250 mg/m2)?
A: The AUC(0-inf) was 80 ± 20 ng·h/mL.

Q: And the Cmax ([1]; both, serum, po, 250 mg/m2)?
A: Its Cmax is 160 nM.

Q: What about the bioavailability ([1]; both, serum, po, 250 mg/m2) of the same compound?
A: The bioavailability was 8 ± 4%.

Q: And the Cmax ([1]; cat, serum, po, 60 mg/kg)?
A: The Cmax was 50.1 ng/mL.

Q: And the “T1/2λz (elimination half-life)” value ([1]; cats n=6, 2 mg/kg IV in DMSO, serum, mean ± SD)?
A: Its value is 9 ± 1.8 min.

Q: And the “Percent Extrapolated (of AUC)” value ([1]; cats n=6, 2 mg/kg IV, mean ± SD)?
A: Its value is 0.6 ± 0.2%.

Q: What about the “Cmaxobs (observed maximum serum concentration)” value [1, 5] of the same compound?
A: The value was 41.7 ng/mL and 40 ± 10 ng/mL.

Q: And the “Percent Extrapolated (of AUC)” value [1, 5]?
A: Its value is 17 ± 7%.

Q: And the “Tmaxobs (time to observed maximal serum concentration)” value [1, 5]?
A: The value was 36 ± 18 min.

Q: What about the “acetylated histone protein in blood leukocytes (acetyl H3/total H3)” value ([2]; 4 cats, 2 mg/kg IV and 250 mg/m2 PO) of the same compound?
A: The value was “An increase in acetylated histone protein was detected”.

Q: And the “time for acetylated histone protein to return to baseline” value ([2]; 4 cats, after IV and PO administration)?
A: Its value is “approximately 2 hours”.

Q: What about the “histone acetylation in peripheral blood mononuclear cells” value ([2]; single cat #11-245, 60 mg/kg PO, 0, 60, 120, 1440 min) of the same compound?
A: The value was “demonstrated a pharmacodynamic effect which roughly correlated with pharmacokinetics”.

Q: What about the oral bioavailability ([3]; dog) of the same compound?
A: The oral bioavailability was 1.8%.

Q: What about the terminal elimination half-life ([3]; dogs, 2 mg/kg IV) of the same compound?
A: Its terminal elimination half-life is 12 min.

Q: And the AUC0-τ ([3]; dogs, 20 mg/kg oral)?
A: The AUC0-τ was 0.42 µM·h.

Q: And the Cmax ([3]; read-out: average Cmax, dogs, 20 mg/kg oral)?
A: Its Cmax is 260 nM.

Q: And the overall tolerability (cats; 2 mg/kg IV and 250 mg/m2 PO, domestic cats)?
A: The overall tolerability was “well tolerated”.

Q: What about the “change in daily food intake following drug administration” value (cats; 1 week before and 1 week after each dosage (IV and PO)) of the same compound?
A: Its value is “No significant change”.

Q: And the “duration of moderate bleeding from venipuncture sites” value (cats; [6])?
A: Its value is “up to 5 minutes”.

Q: What about the “moderate bleeding from venipuncture sites (cats affected)” value (cats; [6]) of the same compound?
A: The value was 2/6.

Q: What about the “open-mouth breathing (cats affected)” value (cats; immediately following 2 mg/kg IV injection in DMSO) of the same compound?
A: Its value is 2/6.

Q: And the “half-life following IV administration” value ([4]; humans, IV, 2003, Kelly et al.)?
A: The value was 21 to 58 min.

Q: What about the bioavailability ([4]; patients with advanced cancer, estimated) of the same compound?
A: Its bioavailability is 43%.
